Reference: ChEMBL document CHEMBL5108090, “Structure-activity relationship study of PROTACs against hematopoietic prostaglandin D2 synthase” (RSC Med Chem, 2022)
Active and inactive are the calls of the source. The rule behind the calls is not given here.

Experiments:
[1] = biological target: T1, Protein cereblon/Hematopoietic prostaglandin D synthase (Homo sapiens, UniProt O60760+Q96SW2); assay: PROTAC activity at CRBN/H-PGDS in human KU812 cells assessed as reduction in H-PGDS levels incubated for 24 hrs by Western blotting analysis; format: cell-based, KU812 cell line
Summary of the method: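 KU812 cells were incubated with a compound concentration series for 24 h. SDS lysates (equal protein) were blotted for H-PGDS and β-actin with ECL quantification. The H-PGDS/actin ratio was set relative to DMSO (100%); mean ± SEM, n = 3. DC50 came from a linear fit through the three points spanning 50% protein level.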
Target sequence in this assay (O60760 whole entry): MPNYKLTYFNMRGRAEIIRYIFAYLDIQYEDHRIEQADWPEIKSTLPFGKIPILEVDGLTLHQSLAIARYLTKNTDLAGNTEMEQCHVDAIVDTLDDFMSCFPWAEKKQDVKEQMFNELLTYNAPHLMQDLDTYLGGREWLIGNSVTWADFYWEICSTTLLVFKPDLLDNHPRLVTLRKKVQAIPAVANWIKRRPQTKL
Target sequence in this assay (Q96SW2 whole entry): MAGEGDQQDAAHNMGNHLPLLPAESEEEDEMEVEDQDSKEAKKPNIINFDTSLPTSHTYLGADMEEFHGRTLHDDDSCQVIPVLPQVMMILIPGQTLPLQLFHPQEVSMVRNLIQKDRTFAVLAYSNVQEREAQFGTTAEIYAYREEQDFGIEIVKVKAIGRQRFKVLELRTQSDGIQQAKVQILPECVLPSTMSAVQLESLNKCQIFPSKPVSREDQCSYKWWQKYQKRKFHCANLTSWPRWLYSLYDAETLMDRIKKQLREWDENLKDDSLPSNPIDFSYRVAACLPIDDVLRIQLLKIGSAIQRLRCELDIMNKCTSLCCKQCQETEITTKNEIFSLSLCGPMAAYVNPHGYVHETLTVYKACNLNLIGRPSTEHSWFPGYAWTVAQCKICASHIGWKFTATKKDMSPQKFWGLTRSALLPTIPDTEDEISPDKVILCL

[2] = biological target: T2, Hematopoietic prostaglandin D synthase (Homo sapiens, UniProt O60760); assay: Binding affinity to recombinant human H-PGDS incubated for 1 hrs by competitive fluorescence polarization assay
T2 sequence (O60760 whole entry): as the sequence (O60760 whole entry) above
Summary of the method: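 Competitive FP assay using a commercial kit. Recombinant human H-PGDS, glutathione and fluorescent probe in assay buffer. Compounds were added from DMSO stocks at final 2.50 μM to 2.44 nM (11 points), in triplicate, for 1 h at room temperature. Read at ex 470/em 530 nm in mP. IC50 is the concentration giving a 50% mP reduction, from a semi-log plot.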

[3] = biological target: T1, Protein cereblon/Hematopoietic prostaglandin D synthase; assay: PROTAC activity at CRBN/H-PGDS in human KU812 cells assessed as reduction in A23187-stimulated PGD2 levels at 10 nM preincubated for 24 hrs followed by A23187 stimulation for 30 mins by ELISA analysis relative to control; format: cell-based; conditions: KU812 cell line, time 24.5 hrs
Summary of the method: (§1)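 KU812 cells (human CML; RPMI-1640, 10% FBS, penicillin–streptomycin) were treated with compound for 24 h. They were then stimulated with 5 μM calcium ionophore A23187 for 30 min. PGD2 in the culture medium was quantified by PGD2-MOX ELISA per the kit instructions.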
Target sequence in this assay (O60760 whole entry, looked up): as the sequence (O60760 whole entry) above
Target sequence in this assay (Q96SW2 whole entry, looked up): as the sequence (Q96SW2 whole entry) above

[4] = biological target: T1, Protein cereblon/Hematopoietic prostaglandin D synthase; assay: PROTAC activity at CRBN/H-PGDS in human KU812 cells assessed as reduction in H-PGDS levels at 1 nM incubated for 6 hrs by Western blotting analysis; format: cell-based; conditions: KU812 cell line
Summary of the method: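 KU812 cells were exposed to compound for 6 h, with MG132 or MLN7243 co-treatment or ligand competition in some arms. Lysates in SDS buffer were boiled and equal protein by BCA was run on SDS-PAGE. Blots used anti-H-PGDS and anti-β-actin with ECL detection. H-PGDS/β-actin was normalized to the DMSO control (100%); mean ± SEM, n = 3.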
Target sequence in this assay (O60760 whole entry, looked up): as the sequence (O60760 whole entry) above
Target sequence in this assay (Q96SW2 whole entry, looked up): as the sequence (Q96SW2 whole entry) above

[5] = biological target: T2, Hematopoietic prostaglandin D synthase; assay: Inhibition of H-PGDS in human KU812 cells assessed as reduction in A23187-stimulated PGD2 levels at 10 nM preincubated for 24 hrs followed by A23187 stimulation for 30 mins by ELISA analysis; format: cell-based; conditions: KU812 cell line, time 24.5 hrs; summary of the method: as §1

DC50 [1] | IC50 [2] | Activity [3] | Activity [4] | inhibition [5] | Compound
0.0714 nM | 78.1 nM | Active | – | – | Cn1cccc1C(=O)N1CCN(C(=O)Nc2ccc(N3CCC(C(=O)N4CCN(c5cccc6c5C(=O)N(C5CCC(=O)NC5=O)C6=O)CC4)CC3)cc2)CC1 (configuration not stated)
0.0238 nM | 124 nM | Active | – | – | Cn1cccc1C(=O)N1CCN(C(=O)Nc2ccc(N3CCC(C(=O)N4CCN(c5ccc6c(c5)C(=O)N(C5CCC(=O)NC5=O)C6=O)CC4)CC3)cc2)CC1 (configuration not stated)
0.0187 nM | 116 nM | Active | – | – | O=C1CCC(N2C(=O)c3cccc(N4CCN(C(=O)C5CCN(c6ccc(NC(=O)c7cnc(Oc8ccccc8)nc7)cc6)CC5)CC4)c3C2=O)C(=O)N1 (configuration not stated)
0.0276 nM | 196 nM | Active | Active | – | O=C1CCC(N2C(=O)c3ccc(N4CCN(C(=O)C5CCN(c6ccc(NC(=O)c7cnc(Oc8ccccc8)nc7)cc6)CC5)CC4)cc3C2=O)C(=O)N1 (configuration not stated)
– | 134 nM | – | – | Active | Cn1cccc1C(=O)N1CCN(C(=O)Nc2ccc(N3CCC(C(=O)N4CCOCC4)CC3)cc2)CC1
– | 211 nM | – | – | Active | O=C(Nc1ccc(N2CCC(C(=O)N3CCOCC3)CC2)cc1)c1cnc(Oc2ccccc2)nc1
